Source: ChEMBL document CHEMBL2046418, “Pyrrolidinobenzoic acid inhibitors of influenza virus neuraminidase: the hydrophobic side chain influences type A subtype selectivity” (Bioorg Med Chem, 2012)

Key:
[1] = Inhibition of Influenza B virus (B/Malayasia/5206/04) neuraminidase using fluorogenic substrate 2'-(4-methylumbelliferyl)-alpha-D-N-acetylneuraminic acid preincubated with inhibitor for 30 mins measured after 15 mins by fluorescence analysis
How it was run: (§1)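 Purified intact virions served as the NA source. They were preincubated 30 min at room temperature with two-fold inhibitor dilutions in 50 mM sodium acetate pH 6.0, 100 µM CaCl2, 320 µM MgCl2 and 60 mM NaCl. 100 µM MUNANA was added, then incubated 15 min at 37 °C and stopped with 5 volumes 0.2 M glycine-NaOH pH 11. IC50 came from a log(inhibitor)-normalized response fit, cross-checked from the linear region of fractional activity versus concentration.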

Neuraminidase [2] = target: T1, Neuraminidase (Influenza A virus, UniProt B4URF0); assay: Inhibition of Influenza A virus (A/Uruguay/716/2007(H3N2)) neuraminidase using fluorogenic substrate 2'-(4-methylumbelliferyl)-alpha-D-N-acetylneuraminic acid preincubated with inhibitor for 30 mins measured after 15 mins by fluorescence analysis; how it was run: as §1
Neuraminidase [3] = target: T1, Neuraminidase; assay: Inhibition of Influenza A virus (A/Solomon Islands/3/2006(H1N1)) neuraminidase using fluorogenic substrate 2'-(4-methylumbelliferyl)-alpha-D-N-acetylneuraminic acid preincubated with inhibitor for 30 mins measured after 15 mins by fluorescence analysis; how it was run: as §1
Neuraminidase [4] = target: T1, Neuraminidase; assay: Inhibition of Influenza A virus (A/Brisbane/59/2007(H1N1)) neuraminidase using fluorogenic substrate 2'-(4-methylumbelliferyl)-alpha-D-N-acetylneuraminic acid preincubated with inhibitor for 30 mins measured after 15 mins by fluorescence analysis; how it was run: as §1
[5] = Inhibition of Influenza B virus (B/Malaysia/2506/2004) neuraminidase using fluorogenic substrate 2'-(4-methylumbelliferyl)-alpha-D-N-acetylneuraminic acid preincubated with inhibitor for 30 mins measured after 15 mins by fluorescence analysis; how it was run: as §1
Neuraminidase [6] = target: T1, Neuraminidase; assay: Inhibition of Influenza A virus (A/Wisconsin/67/2005(H3N2)) neuraminidase using fluorogenic substrate 2'-(4-methylumbelliferyl)-alpha-D-N-acetylneuraminic acid preincubated with inhibitor for 30 mins measured after 15 mins by fluorescence analysis; how it was run: as §1
[7] = Inhibition of influenza B virus neuraminidase
How it was run: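 Purified intact influenza B virions as neuraminidase source. Preincubated 30 min at room temperature with two-fold inhibitor dilutions in 50 mM sodium acetate pH 6.0, 100 μM CaCl2, 320 μM MgCl2, 60 mM NaCl. Then 100 μM 2'-(4-methylumbelliferyl)-α-D-N-acetylneuraminic acid, 15 min at 37 °C, stopped with 5 volumes 0.2 M glycine-NaOH pH 11. Fluorescence read-out. IC50 from log(inhibitor) vs normalized response, cross-checked against the linear region of the fractional-activity curve.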

Neuraminidase [8] = target: T1, Neuraminidase; assay: Inhibition of influenza A virus neuraminidase
How it was run: (§2)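 Enzyme source was purified intact virions. Then 100 μM 2'-(4-methylumbelliferyl)-α-D-N-acetylneuraminic acid was added and incubated 15 min at 37 °C. Reactions were stopped with 0.2 M glycine-NaOH pH 11. IC50 came from normalized log(inhibitor)-response fitting, cross-checked against the linear region of fractional activity versus concentration.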

Neuraminidase [9] = target: T1, Neuraminidase; assay: Inhibition of Influenza A virus (A/Oklahoma/3052/2009(H1N1)) neuraminidase using fluorogenic substrate 2'-(4-methylumbelliferyl)-alpha-D-N-acetylneuraminic acid preincubated with inhibitor for 30 mins measured after 15 mins by fluorescence analysis; how it was run: as §1
Neuraminidase [10] = target: Neuraminidase (Influenza B virus (strain B/Lee/1940), UniProt P03474); assay: Inhibition of Influenza B virus (B/Lee/1940) neuraminidase using fluorogenic substrate 2'-(4-methylumbelliferyl)-alpha-D-N-acetylneuraminic acid preincubated with inhibitor for 30 mins measured after 15 mins by fluorescence analysis; how it was run: as §2
Neuraminidase [11] = target: T1, Neuraminidase; assay: Inhibition of influenza A virus avian N9 neuraminidase
[12] = target: Neuraminidase (Influenza A virus (A/Puerto Rico/8/1934(H1N1)), UniProt P03468); assay: Inhibition of Influenza A virus (A/Puerto Rico/8/1934(H1N1)) neuraminidase using fluorogenic substrate 2'-(4-methylumbelliferyl)-alpha-D-N-acetylneuraminic acid preincubated with inhibitor for 30 mins measured after 15 mins by fluorescence analysis; how it was run: as §2
Neuraminidase [13] = target: Neuraminidase (Influenza A virus (strain A/Udorn/307/1972 H3N2), UniProt P0DOF9); assay: Inhibition of Influenza A virus (A/udorn/1972(H3N2)) neuraminidase using fluorogenic substrate 2'-(4-methylumbelliferyl)-alpha-D-N-acetylneuraminic acid preincubated with inhibitor for 30 mins measured after 15 mins by fluorescence analysis; how it was run: as §1

With CCC(C)OCc1cc(C(=O)O)ccc1N1C(=O)CCC1(CO)CO (centres undefined) the IC50 [1] was 80 µM, the IC50 (Neuraminidase [2]) was 0.2 µM and the IC50 (Neuraminidase [3]) was 11 µM.
CC(C)OCc1cc(C(=O)O)ccc1N1C(=O)CCC1(CO)CO gave an IC50 (Neuraminidase [4]) of over 10000 µM and an IC50 (Neuraminidase [2]) of 4000 µM.
For CC(C)Cc1cc(C(=O)O)ccc1N1C(=O)CCC1(CO)CO, the IC50 [5] was 140 µM and the IC50 (Neuraminidase [2]) was 3 µM.
With O=C(O)c1ccc(N2C(=O)CCC2(CO)CO)c(COCc2ccccc2)c1 the IC50 (Neuraminidase [2]) was 200 µM and the IC50 (Neuraminidase [3]) was 1600 µM.
In the case of CCCC(CCC)Cc1cc(C(=O)O)ccc1N1C(=O)CCC1(CO)CO, the IC50 (Neuraminidase [6]) is reported as 0.5 µM and the IC50 [5] is reported as 190 µM.
Work on CC(=O)N[C@H]1[C@H]([C@H](O)[C@H](O)CO)OC(C(=O)O)=C[C@@H]1O [NEU5AC2EN] yielded a Ki [7] of 4 µM and a Ki (Neuraminidase [8]) of 4 µM.
Molecule CCC(=Cc1cc(C(=O)O)ccc1N1C(=O)CCC1(CO)CO)CC has an IC50 (Neuraminidase [6]) of 0.41 µM, an IC50 [5] of 120 µM and an IC50 (Neuraminidase [9]) of 3.4 µM.
Molecule O=C(O)c1ccc(N2C(=O)CCC2(CO)CO)c(COc2ccccc2)c1 has an IC50 (Neuraminidase [2]) of 40 µM and an IC50 (Neuraminidase [3]) of 400 µM.
CCC(CC)OCc1cc(C(=O)O)ccc1N1C(=O)CCC1(CO)CO showed an IC50 (Neuraminidase [4]) of 1 µM, an IC50 [1] of 30 µM and an IC50 (Neuraminidase [2]) of 0.5 µM. It also gave an IC50 (Neuraminidase [3]) of 0.8 µM.
With CCC(CC)Nc1cc(C(=O)O)ccc1N1C(=O)CCC1(CO)CO the IC50 (Neuraminidase [10]) was 271 µM, the IC50 (Neuraminidase [11]) was 0.048 µM and the IC50 [12] was 79 µM. It also gave an IC50 (Neuraminidase [13]) of 0.49 µM.
Molecule CCC(CC)Cc1cc(C(=O)O)ccc1N1C(=O)CCC1(CO)CO has an IC50 (Neuraminidase [6]) of 0.2 µM, an IC50 [5] of 32 µM and an IC50 (Neuraminidase [9]) of 3.2 µM.
